In ChEMBL document CHEMBL3259808, “Optimization of antitrypanosomatid agents: identification of nonmutagenic drug candidates with in vivo activity” (J Med Chem, 2014):

Assays:
[1] = Selectivity index, ratio of IC50 for mouse J774.1 cells to IC50 for Trypanosoma cruzi Tulahuen 2 epimastigotes; type: toxicity; details: read-out: Ratio IC50
Outline: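 J774.1 macrophages grown in DMEM with 10% heat-inactivated FCS and allowed to attach 48 h, then exposed 48 h at 37 °C to 12.5–400.0 μM. Triplicates. MTT 0.1 mg/mL for 3 h, read at 560 nm; IC50 by linear regression against the solvent control. SI = IC50 J774.1 / parasite IC50 (Sylvio X-10 amastigotes or Tulahuen 2 epimastigotes, the latter measured by A600 growth inhibition at day 5).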

Trypanosoma cruzi [2] = experiment: Antitrypanosomal activity against Trypanosoma cruzi Tulahuen 2 epimastigotes assessed as growth inhibition after 5 days; type: functional, organism-based; details: Trypanosoma cruzi, Tulahuen 2, 120 h
Outline: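 Epimastigotes were grown axenically at 28 °C in BHI-tryptose with 5% FBS and seeded from a 5–7 day culture at 1 × 10⁶ cells/mL. Drug from a DMSO stock was added (final DMSO ≤0.4%; the control contained 0.4% DMSO). Duplicates were run. A600 was read at day 5, and % inhibition was calculated relative to day-0 and control readings. IC50 = concentration that halves the absorbance ratio.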

Salmonella typhimurium [3] = experiment: Mutagenic activity in Salmonella typhimurium TA98 at 0.3 to 40 ug/plate by Ames test in presence of mouse liver S9 fraction; type: toxicity, organism-based; details: salmonella enterica subsp. enterica serovar typhimurium
Outline: (§1)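 Ames plate-incorporation assay with S. typhimurium TA98 in Vogel-Bonner E minimal glucose agar. Toxicity toward the bacteria was checked first. DMSO solutions were run in triplicate at five consecutive third-dilutions, starting at the highest non-toxic dose. Positive controls were 4-nitro-o-phenylenediamine (20.0 μg/plate) and 2-aminofluorene (10.0 μg/plate); DMSO was the negative control. Revertants were counted manually. A compound was called mutagenic when revertants were at least twice the negative control at two or more consecutive doses.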

Salmonella typhimurium [4] = experiment: Mutagenic activity in Salmonella typhimurium TA98 at 0.3 to 40 ug/plate by Ames test; type: toxicity, organism-based; details: salmonella enterica subsp. enterica serovar typhimurium; outline: as §1
Trypanosoma cruzi [5] = experiment: Antitrypanosomal activity against Trypanosoma cruzi CL Brener infected in BALB/c mouse assessed as mouse survival at 192 umol/kg/day, po for 14 days administered in saline and tween 80 measured up to 60 days relative to control; type: functional
[6] = Selectivity index, ratio of IC50 for African green monkey Vero cells to IC50 for Trypanosoma cruzi Sylvio X-10 amastigotes; type: toxicity, cell-based; details: read-out: Ratio IC50
Outline: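 VERO cytotoxicity: cells exposed 48 h at 37 °C, 5% CO2 to serial dilutions from a maximum of 2000 μM (DMSO stocks; DMSO <0.1% control); growth inhibition read by MTT at 570 nm. Amastigote IC50: Sylvio X-10-infected VERO cells, five doses, infected cells counted among 300 (Giemsa), quadruplicate, three experiments, sigmoidal fit. SI = IC50 VERO / IC50 amastigote.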

Trypanosoma cruzi [7] = experiment: Antitrypanosomal activity against Trypanosoma cruzi CL Brener infected in BALB/c mouse assessed as peak of maximum parasitemia at 192 umol/kg/day, po for 14 days administered in saline and tween 80 measured up to 60 days relative to control; type: functional
Outline: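 Male BALB/c mice (30 days old, 25–30 g, SPF) were infected i.p. with 10³ blood trypomastigotes, n = 8/group. Daily oral gavage in saline/Tween 80 (4:1) ran for 14 days from day 6 post-infection; controls received vehicle only. Parasitemia was counted weekly in tail-vein blood by hemocytometer for 60 days, and survival was recorded.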

Trypanosoma cruzi [8] = experiment: Antitrypanosomal activity against Trypanosoma cruzi Sylvio X-10 amastigotes infected in African green monkey Vero cells assessed as eradication of amastigotes after 72 hrs by Giemsa staining-based assay; details: Trypanosoma cruzi, Sylvio X-10, Vero, 72 h

SMILES | selectivity ratio [1] | IC50 (Trypanosoma cruzi [2]) | Activity (Salmonella typhimurium [3]) | Activity (Salmonella typhimurium [4]) | survival at 192 µmol/kg (Trypanosoma cruzi [5]) | selectivity ratio [6] | Time (Trypanosoma cruzi [7]) | IC50 (Trypanosoma cruzi [8])
C=CCn1c(C)cs\c1=N/N=C/C=C/c1cccs1 | < 7 | > 25 µM | Non-toxic | Non-toxic | – | – | – | –
O=C(Cn1ccnc1[N+](=O)[O-])NCc1ccccc1 [BENZNIDAZOLE] | – | 7 µM | – | – | 100% | 300 | 42 days | 3.3 µM
